Compounds with a hit are over-represented: about 1.8% of the library has one in this group of screens.
M5 ag: human M5 muscarinic receptor agonists, primary screen, CHO-K1 cells, Fluo-8 calcium fluorescence; 360,000 tested, 0.19% active; Muscarinic acetylcholine receptor M5 (Homo sapiens), P08912; CHO-K1 hM5 cells; 0% DMSO wells, 100% maximal acetylcholine response; activation, % at 3 µM; AID 624037, 2012;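 active means activation above the run's mean over test compounds plus 3 SD, cut at about 23% in these data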;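 further: signal is peak over basal fluorescence ratio across the kinetic read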
CHRM4 agonist: human M4 muscarinic receptor agonists, primary screen, CHO-K1 cells, Fluo-8 calcium fluorescence; Muscarinic acetylcholine receptor M4 (Homo sapiens), P08173; CHO-K1 hM4/Gqi5; vehicle 0%, full acetylcholine response 100%; activation, % at 3 µM; 360,000 tested, 0.14% active; AID 624127, 2012;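 active means activation above the run mean over all test wells plus 3 SD, cut at about 32% in these data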;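 further: peak over basal fluorescence ratio per well then scaled between controls; 0% = DMSO wells and 100% = acetylcholine at EC100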
Target sequence (P08173 whole entry, looked up): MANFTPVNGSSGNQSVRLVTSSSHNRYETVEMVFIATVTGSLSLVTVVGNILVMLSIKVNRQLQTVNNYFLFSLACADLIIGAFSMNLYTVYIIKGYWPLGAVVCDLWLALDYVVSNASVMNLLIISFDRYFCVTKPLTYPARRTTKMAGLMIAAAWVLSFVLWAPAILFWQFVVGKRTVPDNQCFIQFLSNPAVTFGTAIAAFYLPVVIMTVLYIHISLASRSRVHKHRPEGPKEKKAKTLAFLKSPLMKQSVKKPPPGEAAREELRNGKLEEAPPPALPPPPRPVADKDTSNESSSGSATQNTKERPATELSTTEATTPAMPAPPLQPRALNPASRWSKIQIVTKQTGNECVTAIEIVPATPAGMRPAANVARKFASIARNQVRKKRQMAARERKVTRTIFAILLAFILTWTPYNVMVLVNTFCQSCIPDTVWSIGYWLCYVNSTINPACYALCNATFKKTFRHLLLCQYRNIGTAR
CHRM5 PAM: human M5 muscarinic receptor positive allosteric modulators, primary screen, CHO-K1 cells, Fluo-8 calcium fluorescence | Muscarinic acetylcholine receptor M5 (Homo sapiens), P08912 | CHO-K1 hM5, ACh EC20 PAM; 0% = ACh EC20, 100% = ACh EC100 | activation, % at 3 µM | 360,000 tested, 0.3% active | AID 624038, 2012;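 active means activation above the run cutoff, the mean activation of all test compounds plus 3 SD, cut at about 18% in these data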
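Probe or stimulus: acetylcholine, EC20 level; Assay system: human M5 receptor in CHO-K1 cells; Schedule: compound preincubation 140 s before EC20 acetylcholine addition; Technique: intracellular calcium via Fluo-8 fluorescence; Dosing: single-point, 3 µM nominal; Read-out basis: percent activation from peak-over-basal fluorescence ratio, scaled EC20-to-EC100 acetylcholine; Repeats: one well per compound, no replicates.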
M5 antag: human M5 muscarinic receptor antagonists, primary screen, CHO cells, Fluo-8 calcium fluorescence; inhibition, % at 3 µM; CHO-hM5 cells, ACh EC80; 360,000 tested, 0.59% active; Muscarinic acetylcholine receptor M5 (Homo sapiens), P08912;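 active means inhibition above a per-plate cutoff, the mean of that plate's test compounds plus 3 SD, cut at about 27% in these data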;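 further: 0% = acetylcholine EC80 with DMSO and 100% = DMSO without agonist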
CHRM4 antagonist: human M4 muscarinic receptor antagonists, primary screen, CHO cells, Fluo-8 calcium fluorescence; AID 624125, 2012; Muscarinic acetylcholine receptor M4 (Homo sapiens), P08173; 360,000 tested, 0.73% active; inhibition, % at 3 µM; CHO-hM4 cells, ACh EC80;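 active means inhibition above its plate's cutoff, the mean inhibition of sample wells plus 3 SD, cut at about 27% in these data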;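 further: 0% = acetylcholine EC80 with DMSO and 100% = DMSO without agonist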
CHRM4 PAM: human M4 muscarinic receptor positive allosteric modulators, primary screen, CHO-K1 cells, Fluo-8 calcium fluorescence; Muscarinic acetylcholine receptor M4 (Homo sapiens), P08173; AID 624126, 2012; CHO-K1 hM4/Gqi5, ACh EC20; 0% = ACh EC20, 100% = maximal ACh; activation, % at 3 µM; 360,000 tested, 0.4% active;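 active means activation above its plate's cutoff, the mean activation of sample wells plus 3 SD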
An asterisk follows results filed as active.

SMILES | M5 ag | CHRM4 agonist | CHRM5 PAM | M5 antag | CHRM4 antagonist | CHRM4 PAM
Cc1ccc2nc(N3C(=O)C(O)=C(C(=O)c4ccc(C)o4)C3c3ccc(O)cc3)sc2c1 (stereo unspecified) | 4 | 7 | 1 | 12 | -8 | 13
O=C(c1ccccc1)N(Cc1ccccc1)Cc1ccccc1 | -1 | 0 | 0 | -1 | 10 | -3
Cc1nc2scc(-c3ccccc3)c2c(=O)o1 | -2 | 0 | 23* | 11 | -9 | 5
CCOC(=O)C1=CCC(c2ccc(CC)cc2)N(S(=O)(=O)c2ccc(C)cc2)C1 (stereo unspecified) | -1 | 0 | -12 | 5 | -2 | -8
N#C/C(=N\Nc1ccc(S(=O)(=O)N2CCCCC2)cc1)C(N)=S | 7 | 7 | -4 | 3 | 1 | -2
COc1cccc(CNCc2ccc(OC)c3ccccc23)c1OC | 9 | 37* | -18 | 31* | 17 | -17
COc1ccc(C(=O)Nc2ccc(S(=O)(=O)N3CCc4ccccc43)cc2)cc1 | 2 | 18 | -13 | 14 | 42* | -27
COc1ccc(C(=O)C2CN(c3ccccc3)CC2c2ccc(Cl)cc2)cc1 (stereo unspecified) | 0 | 1 | 0 | -3 | 1 | 1
Cc1ccc(C(=O)Nc2nnc(-c3ccco3)o2)cc1 | 2 | 2 | 22* | 14 | 2 | 17
NS(=O)(=O)c1ccc(Nc2nc(-c3ccc4ccccc4c3)cs2)cc1 | 20 | 7 | 8 | 4 | 37* | 6
Cc1c(O)nc(SCC(=O)Nc2ccc3c4c(cccc24)CC3)n(-c2ccccc2)c1=O | -2 | 2 | 2 | 2 | 11 | 0
CCOCc1nnc(NC(=O)C2c3ccccc3Oc3ccccc32)s1 | 28* | 20 | -1 | 1 | -1 | -1
COc1ccc(-c2cc(C(=O)N3CCN(c4ccccc4F)CC3)c3ccccc3n2)c(OC)c1 | -3 | 18 | -10 | 36* | 20 | -3
CCC(c1nnnn1Cc1ccc(F)cc1)N1CCN(C)CC1 (stereo unspecified) | -14 | 2 | 9 | 2 | -16 | 24*
CN(CC(=O)Nc1ccc(F)cc1)C(=O)CN1C(=O)c2cccc([N+](=O)[O-])c2C1=O | 3 | 3 | 6 | -1 | -6 | 7
Cc1ccc(SCC(=O)N2CCCC2)cc1 | -7 | 0 | 19* | -3 | 6 | 1
OCCN(CCO)CC(O)CN1c2ccccc2Sc2ccccc21 (stereo unspecified) | -7 | 2 | -3 | 10 | 16 | -7
COc1cc(S(=O)(=O)NCc2ccncc2)ccc1Br | 2 | 12 | -16 | 35* | -4 | -3
COCCNC(=O)CCC1CCN(Cc2ccc(-c3ccccc3)cc2)CC1 | -24 | 1 | -29 | 7 | 57* | -16
CC[C@@H](C)[C@@H]1CN([C@@H](C)CN2CCC[C@H]2CN2C(N)=NC[C@@H]2Cc2ccccc2)C(=N)N1CCCC1CCCC1 | -11 | 0 | -41 | 5 | 65* | -15
Cc1[nH]c2ccc3ncccc3c2c1C | -3 | 2 | -1 | -6 | -10 | 11

Screens deposited in PubChem by The Scripps Research Institute Molecular Screening Center.
